Screening results deposited in PubChem by The Scripps Research Institute Molecular Screening Center.
Most compounds without a hit are left out; they make up all but 2.7% or so of the library.
PAFAH1B2 FP inh: PAFAH1B2 (human) inhibition; AID 492953; recombinant PAFAH1B2, FP-rhodamine activity probe, fluorescence polarization; 340,000 compounds, 1.2% hits; P68402; inhibition, % at 3.39 µM;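 active = inhibition above the mean of all tested compounds plus 3 SD, cut at about 24% in these data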
PAFAH1B3 FP inh: blocks human PAF acetylhydrolase 1B catalytic subunit 3. Q15102. inhibition, % at 3.39 µM. recombinant PAFAH1B3, FP-rhodamine probe, fluorescence polarization. 340,000 compounds, 0.28% hits;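 active = inhibition above the screen-wide average of all tested compounds plus 3 SD, cut at about 25% in these data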
RBBP9 inh: human RBBP9 hydrolase inhibition; O75884; recombinant RBBP9, FP-Rh probe fluorescence polarization; inhibition, % at 7.94 µM; 220,000 compounds, 0.2% hits;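 active = inhibition above the campaign mean of all tested compounds plus 3 SD, cut at about 14% in these data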
Target sequence (O75884 whole entry, looked up): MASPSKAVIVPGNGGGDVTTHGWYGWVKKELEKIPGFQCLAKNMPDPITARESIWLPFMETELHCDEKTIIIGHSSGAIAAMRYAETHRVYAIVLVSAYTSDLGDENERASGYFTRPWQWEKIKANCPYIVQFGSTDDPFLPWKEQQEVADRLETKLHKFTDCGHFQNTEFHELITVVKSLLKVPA
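System: RBBP9 protein / Buffer or medium: Tris/NaCl buffer pH 8.0 with 0.1% Pluronic / Probe or stimulus: Serine-hydrolase probe FP-Rh, 375 nM pre-mixing / Dosing: 7.94 µM single dose, 0.794% DMSO / Times: enzyme-compound preincubation 30 min, then probe labeling 45 min, 25 °C / Technique: fluorescence polarization (mP), excitation 525 nm, emission 598 nm / Replication: singlicate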
pPAFAH inh: pPAFAH (human) enzyme inhibition. 330,000 compounds, 1.5% hits. AID 463082. recombinant pPAFAH, FP-rhodamine probe fluorescence polarization. Q13093. inhibition, % at 3.39 µM;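 active = inhibition above the mean inhibition across the screen plus 3 SD, cut at about 25% in these data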;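 note: inhibitors block binding of the rhodamine activity-based probe so polarization drops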
PAFAH2 FP inh: PAFAH2 (human) inhibition; Q99487; recombinant PAFAH2, FP-rhodamine activity probe, fluorescence polarization; inhibition, % at 3.39 µM; 340,000 compounds, 0.99% hits; AID 492956;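 active = inhibition above the mean over all tested compounds plus 3 SD, cut at about 30% in these data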;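 note: inhibitors block probe labeling of enzyme so polarization drops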
Of the large screens only hits and unclear results are named; the others gave an inactive call.

NC(=O)c1ncn([C@@H]2O[C@H](CNCc3cc(Cl)ccc3OCc3ccc(Cl)cc3)[C@@H](O)[C@H]2O)n1	PAFAH1B2 FP inh 28.5 (no result: RBBP9 inh, pPAFAH inh)
COc1cccc(C(=O)NC(=S)N2CCN(c3ccc(C(F)(F)F)cc3[N+](=O)[O-])CC2)c1	pPAFAH inh 26.1
CC1(C)CC(=O)C(C2C3=C(CC(C)(C)CC3=O)Oc3c(Br)cc(Br)cc32)=C(O)C1 (stereo not given)	none (no result: RBBP9 inh)
CCOc1ccc(CNc2ccc3c(c2)ncn3C)cc1	none
Cc1ccc(NS(=O)(=O)c2ccc(CCC(=O)NCCCOC(C)C)cc2)cc1	pPAFAH inh 26
Cc1cc(C)c2nc(N3CCCC(C(=O)NC4CCCC4)C3)sc2c1 (stereo not given)	none (no result: RBBP9 inh)
COc1cc(NC(=O)C2CCCN(S(=O)(=O)c3ccc4c(c3)CCCN4C(C)=O)C2)cc(OC)c1 (stereo not given)	pPAFAH inh 30.3 (no result: RBBP9 inh)
COc1ccc(NS(=O)(=O)c2ccc(N3CCCC3)c(NC(=S)Nc3ccc(SC(F)F)cc3)c2)cc1	pPAFAH inh 34
O=c1c(Cc2ccc(Cl)cc2)c(O)ccn1Cc1cccc(Cl)c1	none
CCOc1ccc(NS(=O)(=O)c2ccc(OC)c(NC(=O)c3ccc4c(c3)OCCO4)c2)cc1	pPAFAH inh 27
O=C(O)c1ccc(N2N=C(c3ccccc3)CC2c2ccccc2)cc1 (stereo not given)	pPAFAH inh 32 (no result: RBBP9 inh)
O=C(CSc1ccccc1)OCC(=O)N1CCN(C(=O)c2ccco2)CC1	pPAFAH inh 26 (no result: RBBP9 inh)
